Source: PubChem BioAssay (several laboratories)
hK5 inh – kallikrein 5 (human) inhibition; Q9Y337; recombinant hK5, fluorogenic AMC substrate cleavage; inhibition, % at 5 µM; hit rate 0.59% among 210,000; AID 873;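 active = inhibition of 40% or more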;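 note: 0% = enzyme controls without compound and 100% = no-enzyme blanks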
Target sequence (Q9Y337 67-293 limits assumed): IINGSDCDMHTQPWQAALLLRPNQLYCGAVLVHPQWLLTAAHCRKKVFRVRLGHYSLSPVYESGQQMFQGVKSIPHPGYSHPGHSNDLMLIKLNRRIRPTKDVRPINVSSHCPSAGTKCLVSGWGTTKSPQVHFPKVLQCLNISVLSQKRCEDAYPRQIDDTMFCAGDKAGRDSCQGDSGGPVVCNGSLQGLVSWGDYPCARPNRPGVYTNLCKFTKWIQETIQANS
FXIa inh 1536 – factor XIa (human) inhibition; hit rate 0.14% among 220,000; AID 798; purified FXIa, Boc-Glu-Ala-Arg-AMC fluorogenic substrate; inhibition, % at 5 µM;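 active = inhibition of at least 40%; inactive = inhibition below 40%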;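 note: fluorescence of freed AMC excited at 355 nm; 0% = enzyme without compound and 100% = no enzyme blank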
Calpain2 inh – blocks pig calpain II enzyme activity; purified calpain II, fluorogenic peptide substrate, 30 min; inhibition, % at 16 µM; hit rate 0.37% among 220,000; AID 1236;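 active = inhibition above about 50%, limit read from the data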
thrombin 1536 – blocks human thrombin protease activity. hit rate 0.26% among 220,000. inhibition, % at 5 µM. AID 1046. alpha-thrombin, Boc-VPR-AMC fluorogenic substrate cleavage;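 active = inhibition at or above 40%; inactive = inhibition below 40%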;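 note: 0% = enzyme with no compound and 100% = wells without enzyme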
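Material: human alpha-thrombin enzyme / Medium: pH 7.5 Tris (50 mM) with NaCl 150 mM, Tween 20 0.05% / Compound: single-point dosing at 5 µM, 0.2% DMSO / Incubation: enzyme reaction carried out at room temperature / Detection: AMC fluorescence, 355/460 nm / Read-out basis: percent inhibition scaled between no-compound controls and no-enzyme blanks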
FXIIa inh – inhibitors of human coagulation factor XIIa; purified FXIIa, Boc-QGR-AMC fluorogenic substrate, 2 h; inhibition, % at 5 µM; hit rate 0.3% among 220,000; AID 800; in the data active = inhibition above about 40%;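 note: 0% = enzyme with no compound and 100% = blank without enzyme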
* = called active by the depositor; i = inactive; · = not tested or not shown. Shown are actives, neighbours in structure and some others; about 1.4% of the full set was active somewhere.

SMILES | hK5 inh | FXIa inh 1536 | Calpain2 inh | thrombin 1536 | FXIIa inh
CC(C)CC(=O)Nc1ccccc1N1CCCC1 | 72* | -4 | 18 | 20 | 26
CCOC(=O)N1CCN(CC(=O)Nc2sc(CC)cc2C(=O)c2ccc(OC)cc2)CC1 | 13 | -3 | 16 | -2 | 4
NC(=O)/C(=N\OC(=O)c1ccco1)c1nc(-c2ccc(Br)cc2)cs1 | -103 | 5 | -14 | 78* | 41*
N#CC(c1ccc(Cl)cc1)c1ccc(Cl)nn1 (centres undefined) | 1 | 2 | -6 | 4 | 10
Cc1ccc(S(=O)(=O)Nc2cccnc2Oc2ccc(Cl)cc2)cc1 | 28 | 17 | 18 | 47* | 44*
COc1ccccc1-c1cc(C(=O)NCc2cccs2)no1 | -5 | -1 | -23 | 0 | 11
COc1cc(CNc2ccc(O)cc2)cc(Br)c1OCc1ccccc1F | -1 | 2 | 35 | -5 | 10
CCOC(=O)c1ccc(NC(=O)c2cc3c(s2)CCC3)cc1 | 1 | -1 | -13 | -4 | 8
N#C/C(=N\Nc1ccc(Cl)cc1)C(N)=S | -4 | -1 | -14 | -9 | 4
O=C(Cn1nnc(-c2ccccc2)n1)OCc1csc(-c2ccccc2)n1 | 22 | 12 | 18 | 21 | 49*
CCCCCCCc1c(O)nc(SCCN2CCOCC2)[nH]c1=O | -18 | -6 | -7 | -10 | 2
CCCOc1cccc(OCCSc2nc(C)cc(=O)[nH]2)c1 | -13 | -8 | 8 | -2 | -1
O=C(O)Cc1ccc(NC(=O)CCN2C(=O)c3ccc([N+](=O)[O-])cc3C2=O)cc1 | -2 | 1 | 30 | -9 | 100*
COc1ccccc1-n1nnnc1SCc1cc2c(cc1Br)OCO2 | 0 | 2 | 50* | -4 | 8
CCN(CC)S(=O)(=O)c1ccc(OC)c(NS(=O)(=O)c2ccc(F)cc2)c1 | 42* | 16 | 9 | 23 | 28
CCc1ccc2c(c1)C(c1ccc(N3CCOCC3)cc1)=NNC(c1ccncc1)=N2 | 4 | 0 | -69 | 1 | 9
COc1ccc(-n2c(SCC(=O)Nc3cc(C)on3)nc3c(c2=O)SCC3)cc1 | 102* | 12 | -2 | 22 | 18
c1ccc(Nc2cccc(Nc3ccccc3)c2)cc1 | 48* | 10 | 44 | 14 | 17
COc1cccc2sc(NC(=O)c3ccc(S(=O)(=O)N4CCOCC4)cc3)nc12 | 32 | 16 | -7 | 19 | 41*
COc1ccccc1CN(CC(=O)NCc1ccco1)C(=O)CNS(=O)(=O)c1ccccc1 | 0 | -3 | 11 | 4 | 0
CCC(=O)Nc1ccc(C(=O)CSc2nc(N)cc(N)n2)cc1 | -4 | -1 | -5 | 1 | 12
Cc1nc(SCn2nnc3ccccc3c2=O)nc(C)c1C | -1 | -4 | 7 | 6 | 15
CCc1nnc(NS(=O)(=O)c2ccc(NC(=S)NC(=O)c3ccc(Br)cc3)cc2)s1 | -33 | 10 | 70* | -5 | 11
CCCOc1ccc(OCCN2CCCC(C)C2)cc1 (centres undefined) | -9 | 9 | 50* | 3 | 16
Cc1cnc(NC(=O)Cc2c[nH]c3ccccc23)s1 | 7 | -6 | -1 | -5 | -6
SMILES | hK5 inh | FXIa inh 1536 | Calpain2 inh | thrombin 1536 | FXIIa inh
CC(C)OP(=O)(c1ccc(N(C)C)cc1)C(O)c1cccnc1 (centres undefined) | 12 | -10 | 9 | -5 | 2
CC(C)(C)NC(=O)C(=O)NNC(=O)c1cccc(F)c1 | · | 5 | 21 | 1 | 12
C/C(=N\NC(=O)c1cccc(N/N=C(\C)c2ccncc2)c1)c1ccncc1 | 9 | 1 | 42 | -4 | 10
CCC(=O)N1CCN=C1SCc1ccccc1 | 41* | 11 | -7 | 14 | 29
COc1cc(/C=C/[N+](=O)[O-])ccc1OCc1cccc(C(=O)O)c1 | 43* | 21 | 2 | 26 | 17
CCN(CC)c1ccc(N=Cc2cc(Br)ccc2O)cc1 | -2 | 1 | -26 | 1 | 9
O=C(Cc1cccc(C(F)(F)F)c1)NCC(c1ccco1)N1CCCCC1 (centres undefined) | -1 | -2 | -29 | -5 | ·
O=C(NCCCc1nc2ccccc2[nH]1)c1ccc(F)cc1 | -3 | 8 | -8 | · | 5
COc1ccc(C2C(C(=O)Nc3ccccc3OC)=C(C)Nc3ncnn32)cc1 (centres undefined) | 45* | 20 | -21 | 25 | 107*
O=C(Cc1n[nH]c(=O)[nH]c1=O)N/N=C/CCc1ccccc1 | -1 | -3 | -19 | -1 | 5
O=C(O)c1cc(NN=Nc2ccc(Br)cc2)cc([N+](=O)[O-])c1 | 3 | 6 | 60* | 5 | 10
